# The source made the active and inactive calls. The calls are words filed in the database; no cut-off is given here.
# Assays:
# Assay type in all cases: cell-based
# [1] = molecular target: T1, Protein cereblon/Cyclin-dependent kinase 9 (Homo sapiens, UniProt P50750+Q96SW2); assay: Protac activity at CDK9/CRBN in human HEK293 cells assessed as degradation of CDK9 at 0.01 to 10 uM incubated for 24 hrs by Western blot analysis; settings: dose 0.01-10 µM
# Outline: (§1)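 HEK293 cells were treated with increasing concentrations (0.01–10 μM) for 24 hr. Lysates were analysed by western blot for CDK9 degradation.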
# Target sequence in this assay (P50750 whole entry, looked up): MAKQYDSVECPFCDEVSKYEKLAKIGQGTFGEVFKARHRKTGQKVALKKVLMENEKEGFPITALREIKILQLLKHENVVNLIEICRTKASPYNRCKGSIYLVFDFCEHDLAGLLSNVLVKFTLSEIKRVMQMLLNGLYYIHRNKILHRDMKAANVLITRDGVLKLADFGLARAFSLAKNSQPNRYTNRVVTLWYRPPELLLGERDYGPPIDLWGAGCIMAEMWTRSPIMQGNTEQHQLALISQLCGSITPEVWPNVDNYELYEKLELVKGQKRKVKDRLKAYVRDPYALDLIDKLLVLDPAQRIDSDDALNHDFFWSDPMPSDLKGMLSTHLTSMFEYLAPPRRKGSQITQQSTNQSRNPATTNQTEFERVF
# Target sequence in this assay (Q96SW2 whole entry, looked up): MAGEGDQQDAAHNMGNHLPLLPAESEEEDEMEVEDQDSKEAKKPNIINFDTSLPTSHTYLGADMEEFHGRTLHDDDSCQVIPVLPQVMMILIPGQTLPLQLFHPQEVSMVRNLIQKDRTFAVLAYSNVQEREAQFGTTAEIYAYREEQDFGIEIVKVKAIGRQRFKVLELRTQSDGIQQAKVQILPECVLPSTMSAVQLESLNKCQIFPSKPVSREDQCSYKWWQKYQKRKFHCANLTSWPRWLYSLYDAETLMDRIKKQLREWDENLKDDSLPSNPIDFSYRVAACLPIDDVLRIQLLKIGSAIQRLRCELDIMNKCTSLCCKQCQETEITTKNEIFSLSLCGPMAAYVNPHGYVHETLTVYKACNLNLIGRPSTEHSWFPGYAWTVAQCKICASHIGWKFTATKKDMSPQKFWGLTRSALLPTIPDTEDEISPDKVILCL
# [2] = molecular target: Cyclin-dependent kinase 7 (Homo sapiens) (UniProt P50613); assay: Inhibition of CDK7 in human HEK293 cells assessed as reduction in CDK7 level at 10 uM incubated for 24 hrs by Western blot analysis
# Chain of Cyclin-dependent kinase 7 (Homo sapiens) (P50613 whole entry): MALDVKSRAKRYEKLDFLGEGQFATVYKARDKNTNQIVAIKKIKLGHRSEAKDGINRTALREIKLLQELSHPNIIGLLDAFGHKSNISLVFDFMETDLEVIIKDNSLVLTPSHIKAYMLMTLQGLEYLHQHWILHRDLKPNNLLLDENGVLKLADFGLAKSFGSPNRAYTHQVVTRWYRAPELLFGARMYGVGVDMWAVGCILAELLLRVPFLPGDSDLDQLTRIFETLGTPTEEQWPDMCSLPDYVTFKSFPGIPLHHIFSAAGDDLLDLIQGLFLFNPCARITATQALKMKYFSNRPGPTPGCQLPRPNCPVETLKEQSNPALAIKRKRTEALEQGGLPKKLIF
# Outline: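 HEK293 cells were treated at indicated concentrations for 24 h. Lysates were analysed by western blot and probed for CDK family members, including CDK7 and CDK9.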
# [3] = molecular target: T1, Protein cereblon/Cyclin-dependent kinase 9; assay: Protac activity at CDK9/CRBN in human HEK293 cells assessed as degradation of CDK9 incubated for 24 hrs by Western blot analysis; outline: as §1
# Target sequence in this assay (P50750 whole entry): as the sequence (P50750 whole entry, looked up) above
# Target sequence in this assay (Q96SW2 whole entry): as the sequence (Q96SW2 whole entry, looked up) above
Activity [1],Structure (SMILES),other results
inactive,O=C(CCCOc1ccc(CC(=O)Nc2cc(C3CCC3)[nH]n2)cc1)NCCCOCCOCCOCCCNc1cccc2c1C(=O)N(C1CCC(=O)NC1=O)C2=O (stereo unspecified),–
–,CN1CC[C@H](c2c(O)cc(O)c3c(=O)cc(-c4ccccc4Cl)oc23)[C@H](O)C1,Activity [2]: inactive
inactive,O=C(COc1ccc(CC(=O)Nc2cc(C3CCC3)[nH]n2)cc1)NCCCOCCOCCOCCCNc1cccc2c1C(=O)N(C1CCC(=O)NC1=O)C2=O (stereo unspecified),–
–,O=C(COc1ccc(CC(=O)Nc2cc(C3CCC3)[nH]n2)cc1)NCCCCCCCCNc1cccc2c1C(=O)N(C1CCC(=O)NC1=O)C2=O (stereo unspecified),DC50 [3]: 1000 nM
inactive,O=C(COCCOCCOCCOc1cccc(CC(=O)Nc2cc(C3CCC3)[nH]n2)c1)NCCOCCOCCNc1cccc2c1C(=O)N(C1CCC(=O)NC1=O)C2=O (stereo unspecified),–
inactive,O=C(COCCOCCOCCOc1ccc(CC(=O)Nc2cc(C3CCC3)[nH]n2)cc1)NCCCCNc1cccc2c1C(=O)N(C1CCC(=O)NC1=O)C2=O (stereo unspecified),–

# Source: ChEMBL document CHEMBL4819106, “Aminopyrazole based CDK9 PROTAC sensitizes pancreatic cancer cells to venetoclax” (Bioorg Med Chem Lett, 2021)
